Reference: ChEMBL document CHEMBL3044969, “Syntheses and biological activities of dihydro-5,6-dehydrokawain derivatives” (1996)
Activity calls are given as the source filed them. No cut-off for these calls is given here.

What was measured:
Pythium [1] = experiment: Antifungal activity against Pythium sp. assessed as growth inhibition at 100 ppm by agar dilution method relative to control; format: functional; conditions: read-out: GI
Procedure, shortened: (§1)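 Pythium sp. and Corticium rolfsii were each grown on potato dextrose agar (1.5% agar) for 5 days at 27°C before testing. Growth inhibition was measured by agar dilution, following a previously reported method.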

Pythium [2] = experiment: Antifungal activity against Pythium sp. assessed as growth inhibition at 1000 ppm by agar dilution method relative to control; format: functional; conditions: read-out: GI; procedure, shortened: as §1
Athelia rolfsii [3] = experiment: Antifungal activity against Athelia rolfsii assessed as growth inhibition at 1000 ppm by agar dilution method relative to control; format: functional; conditions: Agroathelia rolfsii; read-out: GI; procedure, shortened: as §1
Athelia rolfsii [4] = experiment: Antifungal activity against Athelia rolfsii assessed as growth inhibition at 100 ppm by agar dilution method relative to control; format: functional; conditions: Agroathelia rolfsii; read-out: GI; procedure, shortened: as §1
Coptotermes formosanus [5] = experiment: Insecticidal activity against Coptotermes formosanus assessed as increase in mortality at 1 mg/filter paper measured for 14 days relative to control; format: functional
Procedure, shortened: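 The termite assay was run in three replicates, which were combined into a mean. Mortality is given as a percentage relative to the untreated control termite group.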

Coptotermes formosanus [6] = experiment: Insecticidal activity against Coptotermes formosanus assessed as increase in mortality at 0.1 to 1 mg/filter paper measured for 14 days; format: functional, organism-based
Procedure, shortened: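 Termite mortality was counted in three replicates and the replicates were combined into a mean. Mortality is given as a percentage relative to an untreated control group of termites.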

| SMILES | inhibition of growth at 100 ppm (Pythium [1]) | inhibition of growth at 1000 ppm (Pythium [2]) | inhibition of growth at 1000 ppm (Athelia rolfsii [3]) | inhibition of growth at 100 ppm (Athelia rolfsii [4]) | mortality (Coptotermes formosanus [5]) | Activity (Coptotermes formosanus [6]) |
| --- | --- | --- | --- | --- | --- | --- |
| CCOP(=S)(OCC)Oc1cc(CCc2ccccc2)oc(=O)c1 | 18% | 44% | 66% | 57% | 50% | – |
| O=c1cc(O)cc(CCc2ccccc2)o1 | 22% | 100% | 100% | 44% | – | inactive |
| COP(=S)(OC)Oc1cc(CCc2ccccc2)oc(=O)c1 | 50% | 88% | 98% | 91% | 93% | – |
| COc1cc(/C=C/c2ccccc2)oc(=O)c1 [DESMETHOXYYANGONIN] | 42% | 86% | 54% | 0% | – | – |
| COc1cc(CCc2ccccc2)oc(=O)c1 [DIHYDRO-5,6-DEHYDROKAWAIN] | 72% | 94% | 96% | 64% | – | inactive |
